From PMC2606940 (The Journal of General Physiology, 2009)
Changes are numbered by the printed parent chain. Like-named read-outs stand apart in the source and are kept apart here.

How the values were obtained:
CLC-0 E166A mutant = biological target: T1, CLC-0 E166A mutant (Torpedo marmorata, UniProt P21564, C212S/E166A); format: cell-based; details: for IC50: read-out: Apparent affinity (K1/2)
T1 sequence (P21564 1-805 E166A/C212S): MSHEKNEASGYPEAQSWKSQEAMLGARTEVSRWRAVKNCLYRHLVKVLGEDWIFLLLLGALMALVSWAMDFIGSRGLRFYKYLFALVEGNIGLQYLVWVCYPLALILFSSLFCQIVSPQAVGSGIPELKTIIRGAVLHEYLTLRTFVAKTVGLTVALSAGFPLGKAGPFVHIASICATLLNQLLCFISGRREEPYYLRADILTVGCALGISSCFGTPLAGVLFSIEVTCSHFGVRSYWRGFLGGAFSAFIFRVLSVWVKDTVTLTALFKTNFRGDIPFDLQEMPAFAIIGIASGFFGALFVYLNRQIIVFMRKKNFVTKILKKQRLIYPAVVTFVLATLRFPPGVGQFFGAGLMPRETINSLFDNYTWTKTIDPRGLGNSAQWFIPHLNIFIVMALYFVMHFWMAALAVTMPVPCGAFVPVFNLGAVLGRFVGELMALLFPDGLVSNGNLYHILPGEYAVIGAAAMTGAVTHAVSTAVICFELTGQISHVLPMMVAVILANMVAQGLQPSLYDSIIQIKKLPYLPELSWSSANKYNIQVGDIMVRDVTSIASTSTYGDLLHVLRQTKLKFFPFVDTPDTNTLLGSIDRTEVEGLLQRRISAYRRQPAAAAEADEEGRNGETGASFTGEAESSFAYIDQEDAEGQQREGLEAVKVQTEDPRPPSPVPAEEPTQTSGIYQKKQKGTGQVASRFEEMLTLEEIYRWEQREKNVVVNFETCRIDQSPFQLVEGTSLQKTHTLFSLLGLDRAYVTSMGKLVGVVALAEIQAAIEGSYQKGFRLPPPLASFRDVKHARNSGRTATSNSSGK
Method in brief: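 HEK293 cells expressed C212S-background CLC-0 mutants and were recorded 1–3 d post-transfection as inside-out patches in symmetrical 130 mM NaCl, 10 mM HEPES, pH 7.4. CPA, fatty acids or alkyl sulfates flowed continuously on the cytoplasmic side. C10–C12 compounds were diluted into bath solution from 10 mM DMSO stocks. Test steps ran from +80 to −160 mV after a +80 mV prepulse. Steady-state current was normalized to the mean of pre- and post-blocker controls, and a Langmuir K1/2 was taken at each voltage from ~4–6 patches.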

CLC-0 E166H mutant = biological target: T2, CLC-0 E166H mutant (Torpedo marmorata, UniProt P21564, C212S/E166H); format: cell-based; details: read-out: Apparent affinity (K1/2)
T2 sequence (P21564 1-805 E166H/C212S): T1 sequence (P21564 1-805 E166A/C212S) with A166H
Method in brief: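 CLC-0 mutants in the C212S background were transfected into HEK293 cells with lipofectamine and recorded 1–3 d later as excised inside-out patches. Both sides held 130 mM NaCl, 5 mM MgCl2, 10 mM HEPES and 1 mM EGTA, pH 7.4. CPA was perfused continuously onto the cytoplasmic face. Steady-state current over the last 10 ms was normalized to bracketing blocker-free controls and fitted to a Langmuir function for K1/2. Values are mean ± SEM of ~4–6 patches.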

CCCCCCCC(=O)O [octanoate]
IC50 (CLC-0 E166A mutant; −40 mV): 64.3 ± 3.7 µM | IC50 (CLC-0 E166A mutant; −60 mV): 29.7 ± 1.4 µM | IC50 (CLC-0 E166A mutant; −80 mV): 15.7 ± 0.7 µM | IC50 (CLC-0 E166A mutant; −100 mV): 8.2 ± 0.2 µM | IC50 (CLC-0 E166A mutant; −120 mV): 4.7 ± 0.2 µM | IC50 (CLC-0 E166A mutant; −140 mV): 2.8 ± 0.2 µM | IC50 (CLC-0 E166A mutant; −160 mV): 1.9 ± 0.1 µM | K1/2 (range in words) (CLC-0 E166A mutant; −140 mV (Fig. 10 C)): low μM range | IC50 (CLC-0 E166H mutant; −80 mV): 29600 ± 1300 µM | IC50 (CLC-0 E166H mutant; −100 mV): 18400 ± 810 µM | IC50 (CLC-0 E166H mutant; −120 mV): 11500 ± 570 µM | IC50 (CLC-0 E166H mutant; −140 mV): 7020 ± 400 µM | IC50 (CLC-0 E166H mutant; −160 mV): 4570 ± 280 µM

O=C(O)COc1ccc(Cl)cc1 [CPA, p-chlorophenoxy acetate]
block of current (CLC-0 E166A mutant; 10 μM): ~50% | inhibition of current (CLC-0 E166A mutant; 300 μM CPA, −160 mV): ~95% | IC50 (CLC-0 E166A mutant; −40 mV): 337 ± 19 µM | IC50 (CLC-0 E166A mutant; −60 mV): 162 ± 9 µM | IC50 (CLC-0 E166A mutant; −80 mV): 82 ± 4 µM | IC50 (CLC-0 E166A mutant; −100 mV): 46 ± 2 µM | IC50 (CLC-0 E166A mutant; −120 mV): 25 ± 2 µM | IC50 (CLC-0 E166A mutant; −140 mV): 15 ± 1 µM | IC50 (CLC-0 E166A mutant; −160 mV): 10 ± 1 µM | saturated value of 1/τ of current inhibition (CLC-0 E166A mutant; voltage step +80 to −160 mV): 1561 s⁻¹ | IC50 (CLC-0 E166H mutant; −40 mV): 12400 ± 520 µM | IC50 (CLC-0 E166H mutant; −60 mV): 5860 ± 260 µM | IC50 (CLC-0 E166H mutant; −80 mV): 2870 ± 150 µM | IC50 (CLC-0 E166H mutant; −100 mV): 1450 ± 110 µM | IC50 (CLC-0 E166H mutant; −120 mV): 740 ± 80 µM | IC50 (CLC-0 E166H mutant; −140 mV): 390 ± 50 µM | IC50 (CLC-0 E166H mutant; −160 mV): 210 ± 40 µM
